Source: PubChem
UHRF1 binding: UHRF1 methyl-DNA binding inhibition; Q96T88; UHRF1 binding to methylated oligo, TR-FRET; inhibition, % at 4.4 µM; 0.75% of 370,000 active; in the data active = inhibition above about 21%;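 also: UHRF1 SRA domain binding a hemimethylated CpG hairpin DNA probe; 0% = median of test compound wells and 100% = reference inhibitor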
ARFGAP1 inhibitor: inhibits rat ARF GTPase activating protein 1 | Q62848 | 0.26% of 360,000 active | Arfgap1-stimulated ARF1 GTP hydrolysis, GDP FP detection | AID 651572 | inhibition, % at 16.5 µM;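 active = inhibition above a per-plate limit, mean inhibition of low control wells plus 3 SD, cut at about 25% in these data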;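 also: 0% = DMSO wells with enzyme and 100% = wells lacking Arfgap1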
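Material: truncated rat Arfgap1 GAP domain; Incubation: compound-enzyme preincubation 20 min, reaction 120 min, detection 60 min, 25 °C; Read-out: percent inhibition of Arfgap1-stimulated GTP hydrolysis; Technique: FP, GDP Alexa 633 tracer displaced from anti-GDP antibody, 620/688 nm; Controls: No-Arfgap1 wells (100%) versus DMSO full-reaction wells (0%); Replication: single well per compound.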
LEDGF integ inh: blocks HIV-1 LEDGF/p75-dependent DNA integration | inhibition, % at 3.7 µM | TR-FRET IN-LEDGF/p75 DNA integration, Eu/Cy5 | 0.64% of 370,000 active | AID 743269;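 active = inhibition above the screen-wide mean plus 3 SD, cut at about 13% in these data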;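 also: signal is the Cy5 over europium emission ratio at 671 and 618 nm; 0% = plate median of compound wells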
ASAP1 GAP inh: ASAP1 ArfGAP inhibition; Q9ULH1; ASAP1-stimulated ARF1 GTP hydrolysis, GDP FP detection; 0.19% of 360,000 active; inhibition, % at 16.5 µM; in the data active = inhibition above about 25%;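 also: 0% = vehicle with enzyme and substrate and 100% = no enzyme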
Target sequence (Q9ULH1 325-724 limits assumed): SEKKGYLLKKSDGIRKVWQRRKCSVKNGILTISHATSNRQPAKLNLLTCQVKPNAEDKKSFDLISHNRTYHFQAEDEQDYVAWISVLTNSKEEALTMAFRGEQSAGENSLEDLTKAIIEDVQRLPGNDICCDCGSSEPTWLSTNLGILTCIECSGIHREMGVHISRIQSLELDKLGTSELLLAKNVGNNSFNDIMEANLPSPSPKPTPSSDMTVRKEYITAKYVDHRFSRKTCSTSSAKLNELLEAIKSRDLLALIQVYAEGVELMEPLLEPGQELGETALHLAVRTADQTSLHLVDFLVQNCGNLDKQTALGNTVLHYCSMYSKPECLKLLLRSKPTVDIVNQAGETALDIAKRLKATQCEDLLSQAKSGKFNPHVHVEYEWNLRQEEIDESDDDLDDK
MBD2 inh: MBD2-methylated oligo binding inhibition. inhibition, % at 4.4 µM. 0.31% of 370,000 active. Q9UBB5. TR-FRET, MBD2 binding to methylated oligonucleotide; in the data active = inhibition above about 13%
TCR CD3 inh: inhibitors of human TCR-CD3 interaction | TAMRA-labeled TCR probe fluorescence, biochemical | inhibition, % at 9.4 µM | 0.37% of 360,000 active; in the data active = inhibition above about 19%;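 also: recombinant mutant TCR 2C K166C tagged with TAMRA read by polarization; 0% = receptor in buffer alone and 100% = receptor with positive control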
An asterisk follows results filed as active; . = no result shown. Most compounds without a hit are left out; they make up all but 2% or so of the library.

SMILES | UHRF1 binding | ARFGAP1 inhibitor | LEDGF integ inh | ASAP1 GAP inh | MBD2 inh | TCR CD3 inh
CCCCN(C(=O)c1cc2c(s1)CCC2)c1c(N)n(CCC)c(=O)[nH]c1=O | 2.6 | -7.6 | 5.1 | -5.0 | -3.5 | 11.4
CCCCn1c(N)c(N(CCOC)C(=O)c2ccc(C)o2)c(=O)[nH]c1=O | 22.2* | -3.2 | -0.1 | 4.8 | 2.9 | 6.6
C=CCN(c1ccccc1)S(=O)(=O)c1cccc(C(=O)NCC(c2ccc(F)cc2)N2CCOCC2)c1 (configuration not stated) | 2.3 | 7.6 | -2.2 | -0.8 | 3.3 | -8.7
COC(=O)c1cccc(COC(=O)c2cccnc2SC)c1 | 34.4* | -1.4 | -2.8 | -7.5 | 1.6 | 9.9
CN(C)c1ccc(C=c2c3ccccc3n3c2cc(-c2ccc(Cl)cc2)[n+]3C)cc1 | 18.9 | 14.1 | 4.3 | -5.3 | 4.5 | -44.2
O=C(COC(=O)C1=COCCO1)Nc1cc(Cl)c(Cl)cc1Cl | 0.0 | -6.5 | -1.7 | 12.3 | -0.2 | 5.5
CCOC(=O)c1ccccc1NC(=O)CSc1ncc(C(=O)OCC)c(N)n1 | 0.1 | -0.5 | -0.6 | -12.2 | 3.6 | -2.0
C/C(Cn1cnc([N+](=O)[O-])n1)=N/NC(=O)COc1ccccc1Cl | 24.4* | -5.0 | -1.7 | 2.2 | 3.6 | 6.0
COc1ccccc1-n1cc2c([N+](=O)[O-])cc([N+](=O)[O-])cc2n1 | -2.4 | -4.2 | 2.8 | -3.3 | -1.8 | 3.0
N/C(=N\OC(=O)/C=C/c1ccccc1)c1ccccn1 | 24.1* | 8.4 | -2.9 | 7.5 | 2.9 | 5.5
CCCCN(C(=O)c1ccc(Cl)c([N+](=O)[O-])c1)c1c(N)n(CCC)c(=O)[nH]c1=O | 28.9* | 4.2 | -1.2 | 19.1 | 0.1 | -4.3
COc1ccc(C(=O)Cn2cnc3ccccc3c2=O)c(OC)c1 | 2.9 | -0.6 | 2.6 | -0.2 | 2.7 | 0.1
COc1ccc(CCN2C(=O)COc3ccccc3C2C(=O)NCc2ccccc2)cc1OC (configuration not stated) | 23.0* | -1.4 | 0.6 | -0.2 | 1.7 | 0.7
O=C(Nc1nnc([C@@H]2C[C@H](O)[C@@H](CO)O2)s1)c1cccc(Oc2ccccc2)c1 | -0.3 | -3.7 | -2.0 | -5.5 | 5.7 | -6.0
CC(=O)N1CCCN(C(=O)CCn2nnc3ccccc32)CC1 | 90.9* | . | 0.0 | . | -1.5 | .
N/C(=N\OC(=O)c1cc([N+](=O)[O-])ccc1Cl)c1ccccn1 | 45.6* | 4.8 | -1.1 | -7.2 | -6.2 | 1.7
CCOC(=O)[C@]12CCCC=C1N(CCCOC)C(=O)[C@@H]2CC(=O)NCc1cccs1 | 0.4 | . | 4.1 | . | 4.2 | .
CCn1c(=O)c(C(=O)NNS(=O)(=O)c2ccc(Br)cc2)c(O)c2ccccc21 | 35.3* | -3.4 | -4.1 | 0.2 | 2.9 | 8.2
COc1ccc(-c2sc3cc(OC)c(OC)cc3c2C#CCO)cc1 | 21.9* | 4.8 | 3.3 | 10.9 | 6.7 | -6.2
O=C(N/N=C/c1sc(=O)[nH]c1-[n+]1ccccc1)c1ccccc1[O-] | -5.1 | 3.1 | 3.8 | 3.5 | -7.2 | 3.0
CC(=O)c1cc(C)c(OCc2cn(CC(=O)c3ccc(O)cc3)nn2)c(C)c1 | 20.8* | -2.9 | 4.9 | 12.3 | 8.5 | 0.1
Cc1ccc(S(=O)(=O)N2CCN(C(=O)[C@H](Cc3ccccc3)NC(=O)c3ccco3)CC2)cc1C | -3.7 | -6.3 | -5.3 | 6.2 | -3.2 | 3.9
Cc1ccc2cc(CN(C)S(C)(=O)=O)c(=O)[nH]c2c1 | 35.2* | 7.0 | 4.3 | -0.3 | -2.3 | -3.2
O=C(Cn1nnc(-c2ccccc2)n1)N/N=C/c1cc([N+](=O)[O-])ccc1O | -1.5 | 9.3 | -2.5 | -3.7 | -1.7 | 16.3
O=C(O)c1cccn2c(=O)c3ccccc3nc12 | 20.7* | -15.2 | -2.0 | -2.2 | 10.8 | -2.1
CC(C)CC1NC(=O)c2ccc(Cl)cc2-n2c1nc1ccc(F)cc1c2=O (configuration not stated) | 0.4 | 0.3 | -4.8 | 16.8 | -0.1 | 10.9
